Reference: paper PMC9633546 (Angewandte Chemie (International Ed. in English), 2022)
≈ marks a conversion by molar mass, not a printed value.

Legend:
Δarr M. abscessus = test: MIC assay in 96-well plate format, arr-deleted strain; assay type: cell-based, Mycobacterium abscessus; settings: isogenic arr-deleted M. abscessus ATCC 19977; 90 % growth inhibition
M. abscessus ATCC 19977 = test: MIC assay in 96-well plate format, WT M. abscessus; assay type: cell-based, Mycobacterium abscessus subsp. abscessus; settings: Mycobacteroides abscessus, ATCC19977, read-out: WT Mab MIC
Arr Mab = test: LC-MS/HPLC in vitro validation of ADP-ribosylation; assay type: biochemical, M. abscessus; settings: 40 minute incubation, 5 µM enzyme
Method in brief: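 The enzyme was recombinant M. abscessus Arr, cloned, expressed and purified in-house. Enzymatic reactions were analysed by LC-MS, quantifying the remaining rifamycin and its ADP-ribosylated adducts.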

[1] = Pharmacokinetics studies in CD-1 mice; assay type: in vivo, mouse
in vitro = settings: plasma

SMILES | Δarr Mab MIC (Δarr M. abscessus) [µM] | MIC (M. abscessus ATCC 19977) [µM] | ADP-ribosylation upon incubation with Arr Mab and NAD+ (Arr Mab) | ADP-ribosylation upon incubation with Arr Mab and NAD+ (Arr Mab; listed as Rifabutin) | V d ([1]; CD-1 mice, single dose 10 mg/kg) [L/kg] | fAUC/MIC ([1]; based on p.o. doses of 10 mg kg^−1) | half-life ([1]; female, CD-1, mouse, plasma, 10 mg/kg) [h] | fraction unbound (in vitro)
CC[C@H]1OC(=O)[C@H](C)[C@@H](O[C@H]2C[C@@](C)(OC)[C@@H](O)[C@H](C)O2)[C@H](C)[C@@H](O[C@@H]2O[C@H](C)C[C@H](N(C)C)[C@H]2O)[C@](C)(OC)C[C@@H](C)C(=O)[C@H](C)[C@@H](O)[C@]1(C)O [clarithromycin] | 1.8 | 1.45 (≈ 1.08 µg/mL) | – | – | – | – | – | –
CO[C@H]1/C=C/O[C@@]2(C)Oc3c(C)c(O)c4c(c3C2=O)C2=NC3(CCN(CC(C)C)CC3)NC2=C(NC(=O)/C(C)=C\C=C\[C@H](C)[C@H](O)[C@@H](C)[C@@H](O)[C@@H](C)[C@H](OC(C)=O)[C@@H]1C)C4=O [rifabutin] | 0.031 | 1.15 (≈ 0.974 µg/mL) | completely converted | fully converted | 3.51 | 0.22 | 4 | 0.0376
CO[C@H]1/C=C/O[C@@]2(C)Oc3c(C)c(O)c4c(O)c(c(/C=N/N5CCN(C)CC5)c(O)c4c3C2=O)NC(=O)/C(C)=C\C=C\[C@H](C)[C@H](O)[C@@H](C)[C@@H](O)[C@@H](C)[C@H](OC(C)=O)[C@@H]1C [rifampicin] | 0.26 | 5.3 (≈ 4.36 µg/mL) | completely converted | – | – | – | – | –
